Measured values as given in ChEMBL document CHEMBL3091321, “Design, synthesis and cytotoxicity of novel 3'-N-alkoxycarbonyl docetaxel analogs” (Bioorg Med Chem Lett, 2013).

Columns and labels:
[1] = tested on: SK-OV-3; experiment: Cytotoxicity against human SKOV3 cells after 48 hrs by MTT assay; assay type: functional, cell-based; conditions: SK-OV-3, 48 h
Procedure, shortened: (§1)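 Cells were exposed to drug for 48 h at seven ten-fold dilutions down to 0.1 nM. MTT in RPMI-1640 was then added for a further 4 h at 37 °C. Formazan was dissolved in DMSO and absorbance read at 570 nm after 5 min. Each run was done in triplicate. IC₅₀ is given as mean ± SD of three independent experiments.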

[2] = tested on: A549; experiment: Cytotoxicity against human A549 cells after 48 hrs by MTT assay; assay type: functional, cell-based; conditions: A549, 48 h; procedure, shortened: as §1
[3] = tested on: A549; experiment: Ratio of taxol IC50 to compound IC50 for human A549 cells; assay type: functional
[4] = tested on: A549; experiment: Ratio of docetaxel IC50 to compound IC50 for human A549 cells; assay type: functional

Row | Structure (SMILES) | IC50 [1] | IC50 [2] | Ratio IC50 [3] | Ratio IC50 [4]
1 | CC(=O)O[C@@]12CO[C@@H]1C[C@H](O)[C@@]1(C)C(=O)[C@H](O)C3=C(C)[C@@H](OC(=O)[C@H](O)[C@@H](NC(=O)O[C@H](C)C(C)C)c4ccccc4)C[C@@](O)([C@@H](OC(=O)c4ccccc4)[C@H]21)C3(C)C | 13 nM | 35 nM | – | –
2 | CC(=O)O[C@@]12CO[C@@H]1C[C@H](O)[C@@]1(C)C(=O)[C@H](O)C3=C(C)[C@@H](OC(=O)[C@H](O)[C@@H](NC(=O)O[C@@H](C)C(C)C)c4ccccc4)C[C@@](O)([C@@H](OC(=O)c4ccccc4)[C@H]21)C3(C)C | 17 nM | 60 nM | – | –
3 | CC[C@@H](C)OC(=O)N[C@@H](c1ccccc1)[C@@H](O)C(=O)O[C@H]1C[C@@]2(O)[C@@H](OC(=O)c3ccccc3)[C@@H]3[C@]4(OC(C)=O)CO[C@@H]4C[C@H](O)[C@@]3(C)C(=O)[C@H](O)C(=C1C)C2(C)C | 13 nM | 18 nM | – | –
4 | CC[C@H](C)OC(=O)N[C@@H](c1ccccc1)[C@@H](O)C(=O)O[C@H]1C[C@@]2(O)[C@@H](OC(=O)c3ccccc3)[C@@H]3[C@]4(OC(C)=O)CO[C@@H]4C[C@H](O)[C@@]3(C)C(=O)[C@H](O)C(=C1C)C2(C)C | 27 nM | 40 nM | – | –
5 | CCC(C)(C)OC(=O)N[C@@H](c1ccccc1)[C@@H](O)C(=O)O[C@H]1C[C@@]2(O)[C@@H](OC(=O)c3ccccc3)[C@@H]3[C@]4(OC(C)=O)CO[C@@H]4C[C@H](O)[C@@]3(C)C(=O)[C@H](O)C(=C1C)C2(C)C | 5.9 nM | 13 nM | >65 | >65
6 | CCCC(C)(C)OC(=O)N[C@@H](c1ccccc1)[C@@H](O)C(=O)O[C@H]1C[C@@]2(O)[C@@H](OC(=O)c3ccccc3)[C@@H]3[C@]4(OC(C)=O)CO[C@@H]4C[C@H](O)[C@@]3(C)C(=O)[C@H](O)C(=C1C)C2(C)C | 2.9 nM | 10 nM | >65 | >65
7 | CC(=O)O[C@@]12CO[C@@H]1C[C@H](O)[C@@]1(C)C(=O)[C@H](O)C3=C(C)[C@@H](OC(=O)[C@H](O)[C@@H](NC(=O)OC(C)(C)C(C)C)c4ccccc4)C[C@@](O)([C@@H](OC(=O)c4ccccc4)[C@H]21)C3(C)C | 2.7 nM | 12 nM | >65 | >65
8 | CC(=O)O[C@@]12CO[C@@H]1C[C@H](O)[C@@]1(C)C(=O)[C@H](O)C3=C(C)[C@@H](OC(=O)[C@H](O)[C@@H](NC(=O)OC(C)(C)CF)c4ccccc4)C[C@@](O)([C@@H](OC(=O)c4ccccc4)[C@H]21)C3(C)C | – | 140 nM | – | –
9 | CC(=O)O[C@@]12CO[C@@H]1C[C@H](O)[C@@]1(C)C(=O)[C@H](O)C3=C(C)[C@@H](OC(=O)[C@H](O)[C@@H](NC(=O)OC(C)C(C)C)c4ccccc4)C[C@@](O)([C@@H](OC(=O)c4ccccc4)[C@H]21)C3(C)C (mixture of isomers) | 16 nM | 47 nM | – | –
10 | CCC(C)OC(=O)N[C@@H](c1ccccc1)[C@@H](O)C(=O)O[C@H]1C[C@@]2(O)[C@@H](OC(=O)c3ccccc3)[C@@H]3[C@]4(OC(C)=O)CO[C@@H]4C[C@H](O)[C@@]3(C)C(=O)[C@H](O)C(=C1C)C2(C)C (mixture of isomers) | 22 nM | 30 nM | – | –
11 | CC(=O)O[C@@]12CO[C@@H]1C[C@H](O)[C@@]1(C)C(=O)[C@H](O)C3=C(C)[C@@H](OC(=O)[C@H](O)[C@@H](NC(=O)OC(C)(C)C)c4ccccc4)C[C@@](O)([C@@H](OC(=O)c4ccccc4)[C@H]21)C3(C)C [DOCETAXEL] | 5 nM | 850 nM | – | –
12 | CC(=O)O[C@H]1C(=O)[C@@]2(C)[C@H]([C@H](OC(=O)c3ccccc3)[C@]3(O)C[C@H](OC(=O)[C@H](O)[C@@H](NC(=O)c4ccccc4)c4ccccc4)C(C)=C1C3(C)C)[C@]1(OC(C)=O)CO[C@@H]1C[C@@H]2O [PACLITAXEL] | 35 nM | 930 nM | – | –
